In ChEMBL document CHEMBL1144579, “Synthesis and antiparasitic evaluation of bis-2,5-[4-guanidinophenyl]thiophenes” (Eur J Med Chem, 2007):
Active and inactive are the calls of the source. The calls are words filed in the database; no cut-off is given here.

Key:
[1] = system: L6; assay: Cytotoxicity against rat L6 cells by alamar blue assay; format: cell-based
[2] = system: Mus musculus; assay: Survival of Trypanosoma brucei rhodesiense STIB900 infected mouse at 20 mg/kg, ip administered for 4 days; format: functional; conditions: route intraperitoneal
[3] = system: Leishmania donovani; assay: Antiparasitic activity against Leishmania donovani; format: functional, organism-based
[4] = system: Trypanosoma brucei rhodesiense; assay: Antiparasitic activity against Trypanosoma brucei rhodesiense STIB900; format: functional, organism-based
Summary of the method: (§1)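 In vitro IC50s against T. b. rhodesiense STIB900 and P. falciparum K1 are means of at least two independent experiments. The IC50 values averaged for each compound were within a factor of two of each other.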

[5] = system: Trypanosoma cruzi; assay: Antiparasitic activity against Trypanosoma cruzi Tulahuen LacZ C4; format: functional, organism-based
[6] = system: Plasmodium falciparum; assay: Antiparasitic activity against Plasmodium falciparum K1; format: functional, organism-based; summary of the method: as §1
[7] = system: Trypanosoma brucei rhodesiense; assay: Antitrypanosomal activity in Trypanosoma brucei rhodesiense STIB900 infected mouse at 20 mg/kg, ip administered for 4 days; format: functional, organism-based; parameters: dose 20 mg/kg
[8] = system: Mus musculus; assay: Survival of Trypanosoma brucei rhodesiense STIB900 infected mouse at 5 mg/kg, ip administered for 4 days; format: functional; conditions: route intraperitoneal

SMILES | IC50 [1] | Survival [2] | IC50 [3] | IC50 [4] | IC50 [5] | IC50 [6] | Activity [7] | Survival [8]
CNC(=N)Nc1ccc(-c2ccc(-c3ccc(NC(=N)NC)cc3)s2)cc1 | 54.3 µM | >40.25 days | 6.2 µM | 0.0062 µM | 30.5 µM | 0.023 µM | – | –
N=C(N)Nc1ccc(-c2ccc(-c3ccc(NC(=N)N)cc3)s2)cc1 | 100 µM | 43 days | 6.7 µM | 0.028 µM | 154 µM | 0.0036 µM | inactive | –
N=C(Nc1ccccc1)Nc1ccc(-c2ccc(-c3ccc(NC(=N)Nc4ccccc4)cc3)s2)cc1 | 2.5 µM | – | 35 µM | 1.9 µM | 9.9 µM | 0.154 µM | – | –
N=C(N)c1ccc(-c2ccc(-c3ccc(C(=N)N)cc3)o2)cc1 [FURAMIDINE] | – | >52.5 days | 2.8 µM | – | 23.3 µM | – | inactive | –
N=C(Nc1ccc(-c2ccc(-c3ccc(NC(=N)NC4CCCCC4)cc3)s2)cc1)NC1CCCCC1 | 4.3 µM | – | 2.5 µM | 0.354 µM | 1.7 µM | 0.16 µM | – | –
CCN(CC)CCCC(C)Nc1ccnc2cc(Cl)ccc12 (centres undefined) [CHLOROQUINE] | 188 µM | – | – | – | – | – | – | –
N=C(N)c1ccc(OCCCCCOc2ccc(C(=N)N)cc2)cc1 [PENTAMIDINE] | – | 40.8 days | 1.9 µM | – | 5.35 µM | – | inactive | –
CC(C)NC(=N)Nc1ccc(-c2ccc(-c3ccc(NC(=N)NC(C)C)cc3)s2)cc1 | 69.4 µM | – | 11 µM | 0.116 µM | 28.2 µM | 0.107 µM | – | >34 days
Cc1ccc(NC(=N)Nc2ccc(-c3ccc(-c4ccc(NC(=N)Nc5ccc(C)cc5)cc4)s3)cc2)cc1 | 1.1 µM | – | 16 µM | 0.573 µM | 3.7 µM | 0.0427 µM | – | –
N=C(Nc1ccc(-c2ccc(-c3ccc(NC(=N)NC4CCCC4)cc3)s2)cc1)NC1CCCC1 | 15.9 µM | >39.5 days | 1.5 µM | 0.306 µM | 8.4 µM | 0.134 µM | – | –
